Test results taken from ChEMBL document CHEMBL5724801, “EUbOPEN Chemogenomics Library - Multiplex” (2024).
“And” between values parts separate entries of the source, which are not always exact repeats. Identical values can stand only once.

Tested on: HEK-293T
Experiment: Multiplex assay against HEK293T
Format: toxicity, cell-based
Conditions: human
Summary of the method: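 Cells were classed with CellPathfinder machine-learning gating, first as Hoechst high-intensity objects or normal cells, then (normal cells) as healthy, pyknosed or fragmented nuclei, and finally (pyknosed cells) as mitotic or apoptotic. Staining of live cells at seeding used Hoechst33342, BioTracker Green Microtubule Cytoskeleton Dye, MitoTracker Red and Annexin V Alexa Fluor 680, with imaging on a CQ1 microscope at 37°C and 5% CO2 after compound addition. Tubulin, mitochondrial-mass and membrane-permeability phenotypes are per cents of healthy-nucleus cells.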

[1] = 12 h, 1 µM, compound concentration 1 uM
[2] = 12 h, 10 µM, compound concentration 10 uM
[3] = 24 h, 1 µM, compound concentration 1 uM
[4] = 24 h, 10 µM, compound concentration 10 uM
[5] = 48 h, 1 µM, compound concentration 1 uM
[6] = 48 h, 10 µM, compound concentration 10 uM

CCCCC1=NC2(CCCC2)C(=O)N1Cc1ccc(-c2ccccc2-c2nnn[nH]2)cc1 [IRBESARTAN]
Population Apoptotic (%) [1]: 24% and 28%
Population Fragmented Nuclei (%) [1]: 9% and 8%
Population Healthy Nuclei (%) [1]: 79% and 78%
Population Hoechst High Intensity Objects (%) [1]: 9% and 4%
Population Membrane Permeable-Phenotype (%) [1]: 0%
Population Mitochondria Different-Phenotype (%) [1]: 34% and 63%
Population Mitotic Cells (%) [1]: 75% and 71%
Population Normal (%) [1]: 91% and 95%
Population Pyknosed Nuclei (%) [1]: 10% and 12%
Population Tubulin-Different-Phenotype (%) [1]: 17% and 20%
Total Cell Count [1]: 500 and 353
Population Apoptotic (%) [2]: 50% and 56%
Population Fragmented Nuclei (%) [2]: 7% and 6%
Population Healthy Nuclei (%) [2]: 70% and 78%
Population Hoechst High Intensity Objects (%) [2]: 5% and 13%
Population Membrane Permeable-Phenotype (%) [2]: 2% and 0%
Population Mitochondria Different-Phenotype (%) [2]: 46% and 66%
Population Mitotic Cells (%) [2]: 50% and 43%
Population Normal (%) [2]: 94% and 86%
Population Pyknosed Nuclei (%) [2]: 22% and 15%
Population Tubulin-Different-Phenotype (%) [2]: 50% and 33%
Total Cell Count [2]: 219 and 351
Population Apoptotic (%) [3]: 31% and 34%
Population Fragmented Nuclei (%) [3]: 9%
Population Healthy Nuclei (%) [3]: 79% and 80%
Population Hoechst High Intensity Objects (%) [3]: 4% and 7%
Population Membrane Permeable-Phenotype (%) [3]: 0%
Population Mitochondria Different-Phenotype (%) [3]: 24% and 45%
Population Mitotic Cells (%) [3]: 68% and 65%
Population Normal (%) [3]: 95% and 92%
Population Pyknosed Nuclei (%) [3]: 10% and 9%
Population Tubulin-Different-Phenotype (%) [3]: 15% and 14%
Total Cell Count [3]: 625 and 456
Population Apoptotic (%) [4]: 27% and 41%
Population Fragmented Nuclei (%) [4]: 6% and 11%
Population Healthy Nuclei (%) [4]: 77%
Population Hoechst High Intensity Objects (%) [4]: 3% and 10%
Population Membrane Permeable-Phenotype (%) [4]: 1% and 0%
Population Mitochondria Different-Phenotype (%) [4]: 37% and 49%
Population Mitotic Cells (%) [4]: 72% and 58%
Population Normal (%) [4]: 96% and 89%
Population Pyknosed Nuclei (%) [4]: 15% and 11%
Population Tubulin-Different-Phenotype (%) [4]: 32% and 22%
Total Cell Count [4]: 287 and 434
Population Apoptotic (%) [5]: 29% and 23%
Population Fragmented Nuclei (%) [5]: 11% and 9%
Population Healthy Nuclei (%) [5]: 81% and 84%
Population Hoechst High Intensity Objects (%) [5]: 3% and 2%
Population Membrane Permeable-Phenotype (%) [5]: 0% and 1%
Population Mitochondria Different-Phenotype (%) [5]: 21% and 19%
Population Mitotic Cells (%) [5]: 70% and 76%
Population Normal (%) [5]: 96% and 97%
Population Pyknosed Nuclei (%) [5]: 7% and 6%
Population Tubulin-Different-Phenotype (%) [5]: 15% and 8%
Total Cell Count [5]: 958 and 705
Population Apoptotic (%) [6]: 25% and 46%
Population Fragmented Nuclei (%) [6]: 15% and 12%
Population Healthy Nuclei (%) [6]: 75% and 80%
Population Hoechst High Intensity Objects (%) [6]: 1% and 3%
Population Membrane Permeable-Phenotype (%) [6]: 0%
Population Mitochondria Different-Phenotype (%) [6]: 21% and 26%
Population Mitotic Cells (%) [6]: 75% and 53%
Population Normal (%) [6]: 98% and 96%
Population Pyknosed Nuclei (%) [6]: 9% and 6%
Population Tubulin-Different-Phenotype (%) [6]: 15%
Total Cell Count [6]: 473 and 684

COC(=O)C1=C(C)NC(C)=C(C(=O)OC(C)C)C1c1cccc2nonc12 (centres undefined) [ISRADIPINE]
Population Apoptotic (%) [1]: 14.42% and 4.72%
Population Fragmented Nuclei (%) [1]: 2.79% and 5.84%
Population Hoechst High Intensity Objects (%) [1]: 0%
Population Membrane Permeable-Phenotype (%) [1]: 0%
Population Mitochondria Different-Phenotype (%) [1]: 37.14% and 47.83%
Population Mitotic Cells (%) [1]: 85.58% and 95.28%
Population Normal (%) [1]: 100%
Population Pyknosed Nuclei (%) [1]: 32.2% and 77.37%
Total Cell Count [1]: 323 and 137
Population Apoptotic (%) [2]: 3.97% and 9.29%
Population Fragmented Nuclei (%) [2]: 0.97% and 1.28%
Population Hoechst High Intensity Objects (%) [2]: 0.32% and 0%
Population Membrane Permeable-Phenotype (%) [2]: 0.65% and 0%
Population Mitochondria Different-Phenotype (%) [2]: 39.61% and 35.71%
Population Mitotic Cells (%) [2]: 96.03% and 90.71%
Population Normal (%) [2]: 99.68% and 100%
Population Pyknosed Nuclei (%) [2]: 49.03% and 89.74%
Total Cell Count [2]: 309 and 156
Population Apoptotic (%) [3]: 10.81% and 2.08%
Population Fragmented Nuclei (%) [3]: 3.28% and 3.47%
Population Healthy Nuclei (%) [3]: 76.5% and 41.04%
Population Hoechst High Intensity Objects (%) [3]: 0% and 1.14%
Population Membrane Permeable-Phenotype (%) [3]: 2.62% and 1.41%
Population Mitochondria Different-Phenotype (%) [3]: 16.9% and 15.49%
Population Mitotic Cells (%) [3]: 89.19% and 97.92%
Population Normal (%) [3]: 100% and 98.86%
Population Pyknosed Nuclei (%) [3]: 20.22% and 55.49%
Population Tubulin-Different-Phenotype (%) [3]: 7.62% and 1.41%
Population Apoptotic (%) [4]: 14.52% and 14.29%
Population Fragmented Nuclei (%) [4]: 1% and 1.72%
Population Hoechst High Intensity Objects (%) [4]: 0.5% and 0%
Population Membrane Permeable-Phenotype (%) [4]: 1.48% and 0%
Population Mitochondria Different-Phenotype (%) [4]: 27.68% and 22.58%
Population Mitotic Cells (%) [4]: 85.48% and 85.71%
Population Normal (%) [4]: 99.5% and 100%
Population Pyknosed Nuclei (%) [4]: 31.08% and 80.46%
Population Tubulin-Different-Phenotype (%) [4]: 40.59% and 25.81%
Total Cell Count [4]: 401 and 174
Population Apoptotic (%) [5]: 8.94% and 17.46%
Population Fragmented Nuclei (%) [5]: 4.71% and 1.73%
Population Healthy Nuclei (%) [5]: 86.76% and 76.47%
Population Hoechst High Intensity Objects (%) [5]: 0% and 1.03%
Population Membrane Permeable-Phenotype (%) [5]: 5.91% and 5.88%
Population Mitochondria Different-Phenotype (%) [5]: 13.5% and 15.84%
Population Mitotic Cells (%) [5]: 91.06% and 82.54%
Population Normal (%) [5]: 100% and 98.97%
Population Pyknosed Nuclei (%) [5]: 8.52% and 21.8%
Population Apoptotic (%) [6]: 9.09% and 15.38%
Population Fragmented Nuclei (%) [6]: 2.12% and 2.49%
Population Healthy Nuclei (%) [6]: 83.92% and 48.96%
Population Hoechst High Intensity Objects (%) [6]: 0.14% and 0%
Population Membrane Permeable-Phenotype (%) [6]: 6.22% and 3.39%
Population Mitochondria Different-Phenotype (%) [6]: 41.85% and 34.75%
Population Mitotic Cells (%) [6]: 90.91% and 84.62%
Population Normal (%) [6]: 99.86% and 100%
Total Cell Count [6]: 710 and 241

CC(C)(C)c1cc(C(C)(C)C)c(NC(=O)c2c[nH]c3ccccc3c2=O)cc1O [IVACAFTOR]
Population Apoptotic (%) [1]: 10.06% and 8.26%
Population Fragmented Nuclei (%) [1]: 0% and 2.11%
Population Healthy Nuclei (%) [1]: 51.67% and 21.13%
Population Hoechst High Intensity Objects (%) [1]: 0.3% and 0%
Population Membrane Permeable-Phenotype (%) [1]: 0.59% and 0%
Population Mitochondria Different-Phenotype (%) [1]: 31.76% and 13.33%
Population Mitotic Cells (%) [1]: 89.94% and 91.74%
Population Normal (%) [1]: 99.7% and 100%
Population Pyknosed Nuclei (%) [1]: 48.33% and 76.76%
Total Cell Count [1]: 330 and 142
Population Apoptotic (%) [2]: 31.3% and 21.05%
Population Fragmented Nuclei (%) [2]: 2.9% and 1.94%
Population Hoechst High Intensity Objects (%) [2]: 0.72% and 0%
Population Membrane Permeable-Phenotype (%) [2]: 0%
Population Mitochondria Different-Phenotype (%) [2]: 27.01% and 57.89%
Population Mitotic Cells (%) [2]: 68.7% and 78.95%
Population Normal (%) [2]: 99.28% and 100%
Population Pyknosed Nuclei (%) [2]: 47.46% and 85.81%
Total Cell Count [2]: 278 and 155
Population Apoptotic (%) [3]: 15.6% and 17.89%
Population Fragmented Nuclei (%) [3]: 0.58% and 1.37%
Population Healthy Nuclei (%) [3]: 78.42% and 33.56%
Population Hoechst High Intensity Objects (%) [3]: 0%
Population Membrane Permeable-Phenotype (%) [3]: 0.49% and 2.04%
Population Mitochondria Different-Phenotype (%) [3]: 13.02% and 8.16%
Population Mitotic Cells (%) [3]: 84.4% and 82.11%
Population Normal (%) [3]: 100%
Population Tubulin-Different-Phenotype (%) [3]: 7.13% and 10.2%
Population Apoptotic (%) [4]: 52.29% and 35.25%
Population Fragmented Nuclei (%) [4]: 2.77% and 2.63%
Population Hoechst High Intensity Objects (%) [4]: 0.82% and 0%
Population Membrane Permeable-Phenotype (%) [4]: 0% and 3.85%
Population Mitotic Cells (%) [4]: 47.71% and 64.75%
Population Normal (%) [4]: 99.18% and 100%
Population Pyknosed Nuclei (%) [4]: 30.19% and 80.26%
Population Tubulin-Different-Phenotype (%) [4]: 10.74% and 7.69%
Total Cell Count [4]: 364 and 152
Population Apoptotic (%) [5]: 8.49% and 16.88%
Population Fragmented Nuclei (%) [5]: 2.06% and 0.56%
Population Healthy Nuclei (%) [5]: 89.56% and 55.93%
Population Hoechst High Intensity Objects (%) [5]: 0.24% and 0.56%
Population Membrane Permeable-Phenotype (%) [5]: 3.45% and 1.01%
Population Mitotic Cells (%) [5]: 91.51% and 83.12%
Population Normal (%) [5]: 99.76% and 99.44%
Population Apoptotic (%) [6]: 17.35% and 40.23%
Population Fragmented Nuclei (%) [6]: 2.23% and 4%
Population Healthy Nuclei (%) [6]: 84.89% and 46.29%
Population Hoechst High Intensity Objects (%) [6]: 0.13% and 1.69%
Population Membrane Permeable-Phenotype (%) [6]: 2.48% and 1.23%
Population Mitochondria Different-Phenotype (%) [6]: 34.21% and 56.79%
Population Mitotic Cells (%) [6]: 82.65% and 59.77%
Population Normal (%) [6]: 99.87% and 98.31%
